Data on 96 molecules can be found in ChEMBL document CHEMBL4513216, “Probing the Open Global Health Chemical Diversity Library for Multistage-Active Starting Points for Next-Generation Antimalarials” (ACS Infect Dis, 2020).

The series in a line: Toxicity liver stage against HepG2, at 10uM. The series is classed as cell-based. Details: test concentration 10 uM, cell line HepG2-A16-CD81EGFP. The settings on record: human, HepG2-A16-CD81EGFP cells; read-out: INHIBITION
The gist of the method: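 Uninfected HepG2-A16-CD81EGFP cells, 3 × 10^3 per well, 1536-well, plated on prespotted compound at 10 μM final, parasite-free screening media added to match infected plates; puromycin 10 μM positive, DMSO 0.5% negative; run in parallel with 48 h PbLuc assay at 37 °C, 5% CO2; viability by CellTiter-Glo luminescence, normalized to controls.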
In the case of `CC(c1ncc(-c2ccccc2)o1)N1CCN(C(=O)C(C)(C)C)CC1` (stereo unspecified), the cytotoxicity at 10 µM was 17.4%.
The figure for `Cc1cnc(N2C[C@@H]3CN(C4CCOC4)CCC[C@]3(C(=O)O)C2)nc1` (stereo partly specified) is -111%; for `CCN(CC)CCNc1ncc(-c2cc(C)no2)c(-c2ccoc2C)n1` it is -4.94%; for `CNC(=O)[C@@H]1C[C@@H](N)CN1C1CCN(Cc2ccccn2)CC1` it is -53.5%.
For the molecule `CN(C)CCN1CC2(CCC1=O)CCN(C(=O)c1ccn(C)n1)CC2`, the cytotoxicity at 10 µM was -11%.
With `CCOc1cc(NC(=O)N2CCC(c3nnc[nH]3)CC2)ccc1C`, the cytotoxicity at 10 µM is 14.5%.
On to `CN1CCN(C(=O)CCCc2ccccn2)c2ccc(F)cc21`, for which the cytotoxicity at 10 µM was 1.66%.
For the molecule `CCCC(NC(=O)c1ccc(OC)cc1F)c1nnn[nH]1` (stereo unspecified), the cytotoxicity at 10 µM was -7.61%.
In the case of `COC(=O)c1sccc1CN1CCN(C(=O)c2ccc(C)o2)CC1`, the cytotoxicity at 10 µM was found to be 2.37%.
`CN1CCC2(CC1)C(=O)N(C)c1ccc(F)cc12`: the cytotoxicity at 10 µM was -115%.
As for `O=C(c1csc(Br)c1)N1CCCC(n2ccnc2)C1` (stereo unspecified), the cytotoxicity at 10 µM was 3.51%.
The figure for `COc1ncnc2c1CCN(C(=O)NCc1cccnc1)CC2` is -133%; for `Cc1ccc2nc(CN(Cc3ccc(C#N)cc3)C(C)C)cc(=O)n2c1` it is 21.1%; for `CCCN(C(=O)c1ccncc1)c1nc2c(s1)CCc1c-2cnn1C` it is -14.6%.
The figure for `CNC1CCC2(CC1)CNC(=O)c1cc(C)ccc1O2` (stereo unspecified) is -9.28%; for `O=C(NCc1cccs1)[C@H]1CC[C@@H]2[C@@H](CCN2Cc2ccoc2)O1` it is -0.317%; for `O=C(c1c[nH]cn1)N1CCC(F)(F)C2(CCN(c3cnccn3)C2)C1` (stereo unspecified) it is 8.19%.
Consider `Cc1cnc(C(=O)N2CCCC(Cn3cc(CC(C)C)nn3)C2)cn1` (stereo unspecified), for which the cytotoxicity at 10 µM came to 1.33%.
The figure for `COc1cc(OC)cc(C2(O)CCN(Cc3nc(C)c(C)o3)CC2)c1` is -7.06%.
As to `CNS(=O)(=O)c1ccccc1N1CCN(C(C)C(=O)OC)CC1` (stereo unspecified), the cytotoxicity at 10 µM turned out to be 0.375%.
Regarding `CN1C(=O)C2(NC(=O)c3ccccc3O2)c2ccccc21` (stereo unspecified), the cytotoxicity at 10 µM is -7.65%.
Turning to `Cc1cn2nc(Sc3nnnn3C)sc2n1`, the cytotoxicity at 10 µM worked out at 17.3%.
Regarding `Cc1cccnc1N1CCC(c2nccn2Cc2cscn2)CC1`, the cytotoxicity at 10 µM is -0.65%.
For the molecule `CNc1nc(CNC(=O)Nc2cccc(OC)c2)cs1`, the cytotoxicity at 10 µM is -3.28%.
`c1ccc(Cn2cc3c(n2)C(CNCC2CCOCC2)OCC3)nc1` (stereo unspecified): the cytotoxicity at 10 µM is -149%.
As to `CN1CSC[C@H]1C(=O)N1CCC(Cc2ccccc2F)CC1`, the cytotoxicity at 10 µM is 1.01%.
Take `CC(C)c1nc2c(n1C)CCN(Cc1nc(-c3ccco3)no1)C2`: the cytotoxicity at 10 µM is -0.403%.
The figure for `CC(=O)N1CCC(C(=O)NCc2ncc(-c3ccccc3)o2)CC1` is -63.8%; for `CCSCCN1CCCN(S(C)(=O)=O)CC1` it is -2.75%.
On to `CN(Cc1ccco1)Cc1cnc2n1CCN(c1ncccn1)CC2`, for which the cytotoxicity at 10 µM was -0.603%.
For `COc1ccccc1CNC(=O)N1CCCC(c2nncn2C)C1` (stereo unspecified), the cytotoxicity at 10 µM is -6.51%.
In the case of `CCc1ncc2c(n1)CN(CCCc1nc3ccccc3o1)CC2`, the cytotoxicity at 10 µM was -10.6%.
With `Cn1cnnc1C1CCCN(C(=O)NCc2ccccc2)C1` (stereo unspecified), the cytotoxicity at 10 µM is -14%.
In the case of `CC(C)NC(=O)[C@@H]1C[C@H](N)CN1C(=O)c1cc2ccccc2[nH]c1=O`, the cytotoxicity at 10 µM is 10.3%.
Regarding `Cc1cc(CN2CCN(C(=O)NC(C)c3ccc(C)o3)CC2)on1` (stereo unspecified), the cytotoxicity at 10 µM is -8.72%.
For `CCOC(=O)N1CCC(NC(=O)Nc2cccnc2OCC)CC1`, the cytotoxicity at 10 µM was -31.9%.
`CCNC(=O)NC(=O)CN1CCC(c2cccc(F)c2)C1` (stereo unspecified): the cytotoxicity at 10 µM was -9.45%.
Regarding `Cc1cccc(C(=O)N2CCCC2)c1NCC(=O)NC(C)(C#N)C1CC1` (stereo unspecified), the cytotoxicity at 10 µM was -6.8%.
For the molecule `CNC(=O)[C@H]1C[C@@H]2CN(C(=O)c3ccncc3)C[C@@H]2N1S(C)(=O)=O`, the cytotoxicity at 10 µM is -5.98%.
For the molecule `O=C1CC[C@@H]2[C@@H](CCN2C(=O)c2ccsc2)N1Cc1ccncc1`, the cytotoxicity at 10 µM is -71.5%.
The figure for `Cc1ccc(C(=O)N2CCSCC2)cc1N1CCNC1=O` is -6.33%.
On to `COc1ccc(-c2nccn2CCN2CCCCC2)c(OC)c1OC`, for which the cytotoxicity at 10 µM turned out to be 4.74%.
With `CCOCC1CCN(C(=O)Nc2ccc(-c3csnn3)cc2)C1` (stereo unspecified), the cytotoxicity at 10 µM was found to be 13.7%.
`COCCN1C(=O)CO[C@H]2CN(Cc3ccccc3OC)C[C@H]21`: the cytotoxicity at 10 µM was -1.52%.
Take `NC(=O)CC1CCCN(C(=O)NCC2(c3cccs3)CCCC2)C1` (stereo unspecified): the cytotoxicity at 10 µM was 1.9%.
The figure for `COc1ccccc1N1CCN(C(=O)Cn2nccc2C)CC1(C)C` is 11.8%; for `Cc1nc(-c2noc3ccc(C(=O)NCCN4CCOCC4)cc23)cs1` it is 4.19%.
The figure for `COc1ccc2c(ccn2CCC(=O)/N=c2\[nH]nc(C3CCCO3)s2)c1` (stereo unspecified) is -8.07%; for `Cc1nc(CN2CCCC(N(C)Cc3nc(C)c(C)o3)C2)no1` (stereo unspecified) it is -6.6%; for `OCCNc1nccc(-c2c[nH]nc2-c2ccco2)n1` it is -6.47%.
Regarding `COc1ccc(CN2C[C@@H](CN(C)C)[C@@H](CO)C2)c(Cl)c1OC`, the cytotoxicity at 10 µM is -8.44%.
On to `CC(C)n1cnnc1CN(C)C(=O)C1CCCN(C2CCN(C)CC2)C1` (stereo unspecified), for which the cytotoxicity at 10 µM was -1.26%.
The figure for `CCOCC1CN(Cc2ccoc2)Cc2ncn(CC3CC3)c21` (stereo unspecified) is -14.5%; for `Cc1csc(C(=O)N2CCC(S(C)(=O)=O)C2)c1` (stereo unspecified) it is -5.21%; for `O=C1NC2(CCN(Cc3ccc(F)cc3)CC2)CC1c1ccncc1` (stereo unspecified) it is 3.16%.
The figure for `CCC(C)N(Cc1cccnc1)C(=O)CCSC` (stereo unspecified) is 0.305%; for `CC(C)c1nnc2n1CCN(CC(=O)N1CCc3ccccc3C1)C2` it is -5.92%.
`O=C(CCSC1CCc2ccccc2NC1=O)NCCCO` (stereo unspecified): the cytotoxicity at 10 µM was -5.65%.
The figure for `Cc1c(CCC(=O)N2CCCC2c2ccnc(N(C)C)c2)cnn1C` (stereo unspecified) is 0.469%.
The figure for `CN1CCN(C(=O)N2CCCC2)Cc2cccnc21` is -3.66%.
As for `COCC(=O)N1CCN(Cc2coc(-c3cccc(F)c3)n2)CC1`, the cytotoxicity at 10 µM is -7.16%.
Turning to `O=C(O)CC(NC(=O)CCCc1cccs1)c1ccc(F)cc1` (stereo unspecified), the cytotoxicity at 10 µM was -2.99%.
Turning to `Cc1c(C(=O)N2CCCC(O)(CN(C)C)CC2)c2cc(O)ccc2n1C` (stereo unspecified), the cytotoxicity at 10 µM is -119%.
Regarding `CC(c1cn2ncsc2n1)n1cc2[nH]cccc-2c1=O` (stereo unspecified), the cytotoxicity at 10 µM was -3.74%.
The figure for `Cc1cccc2sc(NC(=O)CN3CCC(C)CC3)nc12` is 2.89%; for `COC(=O)C1=C(C)N=C2SCC(=O)N2C1c1cnn(C)c1C` (stereo unspecified) it is 4.01%.
In the case of `O=C(NC1CC1)c1cc(NC(=O)N2CCCC2)ccc1Cl`, the cytotoxicity at 10 µM came to 3.31%.
As for `O=C1CO[C@H]2CN(S(=O)(=O)c3ccccc3)C[C@H]2N1CC1CCCCC1`, the cytotoxicity at 10 µM was found to be 3.36%.
As to `COC1CCN(C(=O)CCc2c(C)nc3ccnn3c2C)CC1`, the cytotoxicity at 10 µM is -5.72%.
On to `Cc1cccc(CN2CCCC2(C(N)=O)c2cnccn2)n1` (stereo unspecified), for which the cytotoxicity at 10 µM was -21.9%.
With `COCCN1CCN(C(=O)c2ccncc2F)Cc2cccnc21`, the cytotoxicity at 10 µM is 10%.
Take `COCCOc1ccc(NC(=O)N2CCCC2c2ccsc2)cn1` (stereo unspecified): the cytotoxicity at 10 µM was -8.33%.
On to `CC(C)(N)C(=O)N1CCCC(c2cncc(Oc3cccnc3)n2)C1` (stereo unspecified), for which the cytotoxicity at 10 µM is -20.6%.
Turning to `Cc1ccc(C(=O)N2CCCN(Cc3cccs3)CC2)c(=O)[nH]1`, the cytotoxicity at 10 µM is 1.45%.
Regarding `Cc1cccc(C(=O)Nc2c(C(=O)N(C)C)nn(C)c2C)c1`, the cytotoxicity at 10 µM came to 7.58%.
In the case of `Cc1cnn(C2CCCN(C(=O)c3cc(Cl)c4c(c3)OCO4)C2)c1` (stereo unspecified), the cytotoxicity at 10 µM was -5.25%.
The figure for `O=C(NCc1ccnc(OCC2CC2)c1)C1COc2ccccc2O1` (stereo unspecified) is -3.88%; for `CCCS(=O)(=O)NC1CCc2c(ccc(=O)n2CC2CC2)C1` (stereo unspecified) it is -67.3%; for `O=C(Nc1cccc(F)c1)C1CCCN1c1nccs1` (stereo unspecified) it is -4.72%.
Regarding `NS(=O)(=O)c1ccc(CC(=O)N2CCCC(n3cccn3)C2)cc1` (stereo unspecified), the cytotoxicity at 10 µM is -0.481%.
The figure for `Cc1nn(C)c(C)c1C1CCCN1C(=O)c1ccc(NC2CC2)nc1` (stereo unspecified) is -2.85%; for `Cc1ccc(CN(CC(=O)NCC2CCOC2)c2ccc(F)cc2)o1` (stereo unspecified) it is 9.83%.
In the case of `CC(CCc1ncnn1Cc1cccc(Cl)c1)N1CCCC1` (stereo unspecified), the cytotoxicity at 10 µM was -3.03%.
For the molecule `FC(F)(F)C1CCCn2c(CNCc3ccsc3)nnc21` (stereo unspecified), the cytotoxicity at 10 µM came to 16.5%.
Regarding `Cc1cc(N[C@H](CO)c2ccccc2)n2nc(C)cc2n1`, the cytotoxicity at 10 µM is -1.58%.
Consider `CCc1oc(C(=O)N2CC[C@@H]3CC[C@H](C2)N3)cc1CN(CC)CC`, for which the cytotoxicity at 10 µM turned out to be 4.83%.
The figure for `Cc1cc(N2CCC(C(=O)N(C)C)CC2)nc(-c2ccncc2)n1` is -17.1%; for `O=C(C1=CCCC1)N1C[C@H]2CCC[C@@]2(COCc2ccncc2)C1` it is 2.78%.
The figure for `N#Cc1c(Cl)nsc1NCCN1CCOCC1` is 9.64%; for `Cn1cc(-c2cnc(-c3ccnn3C)nc2)cc1C(=O)N1CCCC1` it is 4.55%.
With `COCCNc1ccc(CNC(=O)Nc2cn[nH]c2)cc1`, the cytotoxicity at 10 µM is -2.68%.
With `CN1CCOC(C(=O)N2CCC3(CCCCC3)C2)C1` (stereo unspecified), the cytotoxicity at 10 µM came to 5.41%.
On to `Cn1ccnc1CCNC(=O)NCCC1CCCCO1` (stereo unspecified), for which the cytotoxicity at 10 µM is -1.94%.
Turning to `Cc1cnc(C(C)(C)NC(=O)NCc2cccnc2OC(C)C)s1`, the cytotoxicity at 10 µM was found to be 8.46%.
`CNC(=O)CN1CCCC12CCN(C(=O)c1ccoc1)CC2`: the cytotoxicity at 10 µM is 6.53%.
The figure for `CCc1ncc2c(n1)CN(CC(=O)N1CCc3sccc3C1)CC2` is 4.83%.
